Assay outcomes: PubChem BioAssay, Johns Hopkins Ion Channel Center
This is a sample that favours compounds with a hit; in the whole collection about 3.5% have one here.
RGS4 inh: RGS4 inhibitors, primary screen, cell-based, HEK293 M3R inducible RGS4, calcium flux. hit rate 0.45% among 310,000. Fluo-4 calcium flux; hits give high values; triggered by carbachol at its EC20. Regulator of G-protein signaling 4 (Homo sapiens), P49798. B-score at 10 µM;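 active = B-score, a plate-corrected calcium signal, over three deviations above library mean, with baseline fluorescence within five deviations of library mean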;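 also: RGS4 expression induced by doxycycline in cells with stable M3 receptor; B-score is computed from the integrated fluorescence ratio over baseline after carbachol; higher B-score means a larger calcium signal and so more RGS4 inhibition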
Target sequence (P49798 whole entry, looked up): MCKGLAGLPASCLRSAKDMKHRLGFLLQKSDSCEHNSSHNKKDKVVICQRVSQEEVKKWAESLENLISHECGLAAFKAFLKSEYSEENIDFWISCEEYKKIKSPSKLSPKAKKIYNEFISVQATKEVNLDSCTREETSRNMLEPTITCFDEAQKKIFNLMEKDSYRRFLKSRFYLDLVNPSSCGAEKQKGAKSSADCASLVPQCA
MrgX1 ag: agonists of human MrgX1 receptor, primary screen, HEK293 cells, Fluo-4 calcium flux; Mas-related G-protein coupled receptor member X1 (Homo sapiens), Q96LB2; Fluo-4 calcium fluorescence, agonist mode; hits give high values; AID 588627, 2011; B-score at 10 µM; hit rate 0.44% among 310,000;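 active = calcium response B-score plate-corrected fluorescence ratio at least 3 library SD, with starting fluorescence B-score inside 5 SD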
Target sequence (Q96LB2 whole entry, looked up): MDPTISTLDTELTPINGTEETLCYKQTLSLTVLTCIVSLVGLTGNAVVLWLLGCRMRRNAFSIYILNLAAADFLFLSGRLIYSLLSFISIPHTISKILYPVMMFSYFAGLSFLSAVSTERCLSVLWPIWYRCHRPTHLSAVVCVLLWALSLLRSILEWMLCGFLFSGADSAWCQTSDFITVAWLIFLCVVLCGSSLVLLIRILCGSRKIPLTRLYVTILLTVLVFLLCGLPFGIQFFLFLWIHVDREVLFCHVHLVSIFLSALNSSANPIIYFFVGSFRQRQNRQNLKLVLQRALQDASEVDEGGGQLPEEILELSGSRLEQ
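Test system: HEK293 cells stably expressing human MrgX1 receptor; Input: fifteen thousand cells per well; Dosing: compound delivered in addition one of three; Schedule: overnight seeding, then 1 h dark dye loading; Technique: Fluo-4 NW calcium fluorescence; Measure: B-scored fluorescence response ratio; Controls: positive and negative controls per plate.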
MrgX1 PAM: positive allosteric modulators of MrgX1, primary screen, HEK293 cells, Fluo-4 calcium flux; Mas-related G-protein coupled receptor member X1 (Homo sapiens), Q96LB2; FDSS; hits give high values; B-score at 10 µM; hit rate 0.63% among 310,000; AID 588675, 2011;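 active = plate-corrected calcium response at least 3 library SD above typical, normal starting fluorescence, not activating the receptor alone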;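 also: compound read alongside a low EC10 to EC30 dose of BAM8-22 agonist; peak minus trough fluorescence over baseline measured at the second addition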
MrgX1 antag: antagonists of human MrgX1 receptor, primary screen, HEK293 cells, Fluo-4 calcium flux; Mas-related G-protein coupled receptor member X1 (Homo sapiens), Q96LB2; BAM8-22 antagonism; hits give low values; B-score at 10 µM; hit rate 1.3% among 310,000; AID 588676, 2011;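 active = calcium-response B-score plate-corrected more than 3 library SD below zero, starting fluorescence within 5 deviations, no agonist response on first addition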;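 also: peak minus trough fluorescence over baseline after final BAM8-22 challenge near maximal dose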
RGS4 act: RGS4 potentiators or activators, primary screen, cell-based, HEK293 M3R inducible RGS4, calcium flux; carbachol calcium flux Fluo4; hits give low values; AID 463111, 2010; hit rate 0.92% among 310,000; B-score at 10 µM;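 active = B-score of the integrated calcium signal more than 4 SD below the library mean, with starting fluorescence not abnormally high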;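 also: negative B-score means reduced calcium response which marks RGS4 activation or potentiation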
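System – HEK293 FlpIn-TREx cells, stable M3R, doxycycline-inducible RGS4 · Reagent – ECmax carbachol challenge · Times – compound preincubation 20 min at room temperature before agonist · Technique – Fluo4 fluorescence kinetic imaging of calcium · Measure – B score of integrated Fluo4 ratio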
MrgX1 ag confirm: MrgX1 receptor agonists, duplicate retest, confirmation, HEK293 cells, Fluo-4 calcium flux; shares compounds with MrgX1 ag; Fluo-4 calcium fluorescence, FDSS; activation, % at 10 µM; hit rate 78% among 600;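 active = calcium signal rise, corrected for plate position, at least 3 library SD high, with starting brightness within 5 such deviations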
HEK293 Ca flux: nonspecific calcium signal in parental HEK293, confirmation, counter-screen for MrgX1 antagonist project, parental HEK293 cells, Fluo-4 calcium flux; shares compounds with MrgX1 antag; Fluo-4 calcium fluorescence, FDSS; fluorescence ratio F(max-min)/F0 at 10 µM; hit rate 2% among 4,000; AID 624111, 2012;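 active = duplicate-averaged calcium fluorescence ratio at least three times the standard deviation of buffer wells, a nonspecific response in parental cells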
HEK293 Ca counter: calcium response in parental HEK293 cells, primary screen, counter-screen for MrgX1 allosteric activator project, cell-based, Fluo-4 calcium flux, duplicate; shares compounds with MrgX1 antag; Fluo-4 fluorescence ratio; hits give high values; fluorescence ratio F(max-min)/F0 at 10 µM; hit rate 0.4% among 4,000;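 active = calcium fluorescence ratio, averaged over duplicates, at least 3 SD of the buffer-well ratio, meaning a nonspecific response in receptor-free cells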;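 also: untransfected parental HEK293 lacking MrgX1 used as counterscreen for MrgX1 allosteric activators; fluorescence change taken during the second addition on a kinetic imager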
HEK293 Ca cntr2: calcium response in parental HEK293 cells, primary screen, counter-screen for MrgX1 agonist project, cell-based, Fluo-4 calcium flux, duplicate, agonist mode; hit rate 8.7% among 4,000; fluorescence ratio F(max-min)/F0 at 10 µM; shares compounds with MrgX1 antag; AID 624115, 2012; Fluo-4 calcium fluorescence (FDSS); hits give high values;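 active = calcium fluorescence ratio at least three times the spread of buffer wells, meaning a non-specific response in parental cells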
Large screens that a line does not name were inactive (follow-up assays come after a bar, where shown).

CC1CCCN(S(=O)(=O)c2ccc(S(=O)(=O)N3CCC4(CC3)OCCO4)cc2)C1 (configuration not stated)	none
CC(/C=N/NC(=O)Cn1cnc2ccccc21)=C\c1ccccc1	none
Cc1nnc(NC(=O)c2sc3nc(-c4cccs4)cc(C(F)(F)F)c3c2N)s1	MrgX1 ag 31 | MrgX1 ag confirm 299% | HEK293 Ca flux 0.3 | HEK293 Ca counter inactive | HEK293 Ca cntr2 63
CCc1ccc(-c2nc(CS(=O)CC(=O)NCCCN3CCC(C)CC3)c(C)o2)cc1 (configuration not stated)	none
NS(=O)(=O)c1ccc(CCNC(=S)NC2CCCCC2)cc1	none
COC(=O)c1cc(-c2ccc(C)o2)nc2ccccc12	none
COC(=O)[C@@]1(Cc2ccc(OC)cc2)[C@H]2c3cc(C(=O)N(C)C)n(Cc4c(CO)[nH]cc(C)c4=O)c3C[C@H]2CN1C(=O)c1ccccc1	none
CCN(CC(=O)Nc1ccc(NC(C)=O)cc1)C(=O)COc1ccc2ccccc2c1	none
Cn1c2c(c(=O)n(C)c1=O)[C@@]1(C(=O)Nc3ccccc31)C(C#N)=C(N)O2	MrgX1 ag 41 | MrgX1 ag confirm 173% | HEK293 Ca flux inactive | HEK293 Ca counter inactive | HEK293 Ca cntr2 inactive
COc1ccc(S(=O)(=O)Oc2ccc3c(c2)O/C(=C\c2cccnc2)C3=O)cc1	none
Cc1cccc2c1N(CCCOc1ccccc1)C(=O)C2=O	MrgX1 ag 35 | MrgX1 ag confirm 251% | HEK293 Ca flux inactive | HEK293 Ca counter inactive | HEK293 Ca cntr2 50
CC(C)CCNc1nc(-c2ccco2)c2c(c1C#N)CCCC2	MrgX1 ag 27 | MrgX1 ag confirm inactive | HEK293 Ca flux inactive | HEK293 Ca counter inactive | HEK293 Ca cntr2 inactive
CCCc1[nH]n(-c2nc3ccccc3s2)c(=O)c1C=NCC(C)C	MrgX1 ag 29 | MrgX1 ag confirm 227% | HEK293 Ca flux inactive | HEK293 Ca counter inactive | HEK293 Ca cntr2 59
O=C(N/N=C/c1cc([N+](=O)[O-])cc(Br)c1O)C12CC3CCC(CC(C3)C1)C2	MrgX1 ag 73 | MrgX1 ag confirm 175% | HEK293 Ca flux inactive | HEK293 Ca counter inactive | HEK293 Ca cntr2 92
CC(=O)c1cccc(NC(=O)CCC(=O)Oc2ccc(C)cc2)c1	none
CCCOc1ccc(-c2csc3ncn(Cc4ccc(C(=O)O)cc4)c(=O)c23)cc1	MrgX1 ag 32 | MrgX1 ag confirm 204% | HEK293 Ca flux inactive | HEK293 Ca counter inactive | HEK293 Ca cntr2 inactive
COC(=O)c1c(Cl)c2n3ccccc3c(C)c(-c3ccccc3)c-2c1C(=O)OC	MrgX1 ag 27 | MrgX1 ag confirm inactive | HEK293 Ca flux inactive | HEK293 Ca counter inactive | HEK293 Ca cntr2 inactive
COc1ccc(C(C)=O)cc1CSC(=N)N	MrgX1 ag 47 | MrgX1 ag confirm 240% | HEK293 Ca flux inactive | HEK293 Ca counter inactive | HEK293 Ca cntr2 inactive
Nc1ccc(C23CC4CC(CC(CO)(C4)C2)C3)cc1	none
Cc1ccc(NS(=O)(=O)c2ccc(C(=O)N3CC(C)CC(C)C3)cc2)cc1 (configuration not stated)	MrgX1 ag 28 | MrgX1 ag confirm 151% | HEK293 Ca flux inactive | HEK293 Ca counter inactive | HEK293 Ca cntr2 71
CCOC(=O)c1cccc(S(=O)(=O)N2CCCC2)c1	none
O=C1CSc2ccc(C(=O)NCCC3=CCCCC3)cc2N1	MrgX1 ag 119 | MrgX1 ag confirm inactive | HEK293 Ca flux inactive | HEK293 Ca counter inactive | HEK293 Ca cntr2 inactive
O=C(Nc1ccccc1)Nc1ccc2ccccc2c1	MrgX1 ag 34 | MrgX1 ag confirm inactive | HEK293 Ca flux inactive | HEK293 Ca counter inactive | HEK293 Ca cntr2 inactive
CN(C)c1ccc(C2/C(=C(/O)c3ccc(Br)cc3)C(=O)C(=O)N2C)cc1 (configuration not stated)	none
CCN1C(Nc2ccccc2)=NC[C@@H]1CC(C)C	none
Cn1cc(C(=O)N/N=C/C2=C(N3CCOCC3)C(=C\c3ccccc3)/CC2)ccc1=O	none
CSc1ccc(C2NC(=O)c3c(sc4c3CCN(C)C4)N2)cc1 (configuration not stated)	MrgX1 ag 28 | MrgX1 ag confirm 101% | HEK293 Ca flux inactive | HEK293 Ca counter inactive | HEK293 Ca cntr2 inactive
N#Cc1c(NCCN)nc(-c2ccco2)c2c1CCCC2	none
COc1cc(/C=C2\C(=N)N3N=CSC3=NC2=O)ccc1OS(=O)(=O)c1ccccc1	MrgX1 ag 73 | MrgX1 ag confirm 383% | HEK293 Ca flux inactive | HEK293 Ca counter inactive | HEK293 Ca cntr2 77
Cn1c(=O)c2c(nc(CN3CCc4ccccc4C3)n2Cc2ccc(Cl)cc2)n(C)c1=O	none
CCOc1cc2[nH]c(=O)n(CCCC(=O)NCc3ccco3)c(=O)c2cc1OCC	none
COC(=O)C1=C(C)OC(N)=C(C#N)C1c1ccccc1F (configuration not stated)	MrgX1 ag 27 | MrgX1 ag confirm 170% | HEK293 Ca flux inactive | HEK293 Ca counter inactive | HEK293 Ca cntr2 64
c1ccc(-c2nc3ccccn3c2NCc2ccc3c(c2)OCO3)cc1	none
Cc1nc2nc(C)c(NS(=O)(=O)c3ccc(Cl)cc3)c(=O)n2[nH]1	none
Cc1cc2c(=O)oc(-c3ccccc3Br)nc2s1	none (no result: MrgX1 ag, MrgX1 PAM, MrgX1 antag)
Cc1cccc(CCN2C(Nc3ccccc3)=NC[C@@H]2CC(C)C)c1	MrgX1 ag 114 (no result: RGS4 inh, RGS4 act) | MrgX1 ag confirm 586% | HEK293 Ca flux inactive | HEK293 Ca counter inactive | HEK293 Ca cntr2 101
CCc1nc2c(c(=O)c3ccccc3n2C)c(=O)n1C1CCCCCC1	MrgX1 ag 117 | MrgX1 ag confirm 481% | HEK293 Ca flux inactive | HEK293 Ca counter inactive | HEK293 Ca cntr2 97
COC(=O)C1=C(C)OC(N)=C(C#N)C1c1cc(OC)c(OCC(N)=O)cc1Cl (configuration not stated)	MrgX1 ag 43 | MrgX1 ag confirm 230% | HEK293 Ca flux inactive | HEK293 Ca counter inactive | HEK293 Ca cntr2 56
COc1ccc(C(=O)Cn2nnc(-c3cccs3)n2)cc1	none
N=C(N)SCc1nc2ccccc2c(=O)n1-c1ccccc1Cl	MrgX1 ag 27 | MrgX1 ag confirm 203% | HEK293 Ca flux inactive | HEK293 Ca counter inactive | HEK293 Ca cntr2 inactive
Clc1cccc(COn2c(-c3ccc(Cl)cc3Cl)nc3ncccc32)c1	none
COc1ccc(N2CC(O)(c3ccc(F)cc3)[N+]3=C2CCCC3)cc1 (configuration not stated)	none
CCc1nc2ccccc2n1Cc1ccc(OC)c(OC)c1	MrgX1 ag 41 | MrgX1 ag confirm inactive | HEK293 Ca flux inactive | HEK293 Ca counter inactive | HEK293 Ca cntr2 inactive
